ChEMBL document CHEMBL3272188, “Inhibitors of Bacillus subtilis DNA polymerase III. 6-(arylalkylamino)uracils and 6-anilinouracils” (J Med Chem, 1977)

What was measured:
[1] = Inhibition of wild-type Bacillus subtilis DNA polymerase 3-mediated dGTP truncated DNA synthesis assessed as inhibition of incorporation of [3H]TMP
Outline: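 Pol III truncated DNA synthesis run with dGTP omitted from the reaction. The reported Ki is the inhibitor concentration giving 50% inhibition of enzyme activity.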

Bacillus subtilis = experiment: Inhibition of wild-type Bacillus subtilis DNA polymerase 3-mediated dGTP truncated DNA synthesis assessed as inhibition of incorporation of [3H]TMP at 1 mM
Outline: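 Single-concentration test at 1 mM inhibitor in pol III truncated DNA synthesis with dGTP omitted.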

[2] = Inhibition of Bacillus subtilis DNA polymerase 3/azp-12 mutant-mediated dGTP truncated DNA synthesis assessed as inhibition of incorporation of [3H]TMP

Row | Structure (SMILES) | Ki [1] [µM] | inhibition (Bacillus subtilis) [%] | Ki [2] [µM]
1 | Cc1cccc(Nc2cc(O)nc(O)n2)c1 | 27.5 | – | –
2 | Oc1cc(NCCCc2ccccc2)nc(O)n1 | 2000 | – | –
3 | Oc1cc(NCCCCc2ccccc2)nc(O)n1 | – | < 10 | –
4 | Oc1cc(NCCc2ccccc2)nc(O)n1 | 31.7 | – | 30
5 | Oc1cc(Nc2ccc3c(c2)CCC3)nc(O)n1 | 0.4 | – | –
6 | Nc1ccc(CNc2cc(=O)[nH]c(=O)[nH]2)cc1 | 17 | – | 156
7 | Cc1ccc(Nc2cc(O)nc(O)n2)cc1 | 20.4 | – | –
8 | O=c1cc(NCc2ccc([N+](=O)[O-])cc2)[nH]c(=O)[nH]1 | 5.2 | – | –
9 | Oc1cc(Nc2ccccc2)nc(O)n1 | – | < 10 | –
10 | Cc1ccc(Nc2cc(O)nc(O)n2)cc1C | 1 | – | –
11 | Oc1cc(NCc2ccccc2)nc(O)n1 | 2.3 | – | 2.5
12 | O=c1cc(NCC2CCCCC2)[nH]c(=O)[nH]1 | – | < 10 | –
13 | CC(=O)Nc1ccc(CNc2cc(=O)[nH]c(=O)[nH]2)cc1 | 2300 | – | –
14 | CC(Nc1cc(=O)[nH]c(=O)[nH]1)c1ccccc1 (configuration not stated) | – | < 10 | –
